# Mdm2 ligase inh: MDM2-luciferase reporter signal enhancers, primary screen, MDM2 E3 ligase inhibitor project, cell-based, luminescence, 1536-well; signal enhancement, % at 5 µM; hit rate 0.11% among 210,000; cell-based MDM2 ubiquitination luciferase reporter, 2 h; 0 = plate control, 100 = twice control, blank-subtracted;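 active means signal enhancement of 30% or more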;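 further: luminescence tracks abundance of the self-degrading MDM2-luciferase fusion protein; higher signal means inhibition of MDM2 E3 ligase activity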
#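 Assay system: stable mammalian line carrying autodegrading MDM2–luciferase fusion reporter; amount: 2000 cells seeded into each well; buffer or medium: DMEM; benchmarks: plate control and blank wells; signal: luciferase luminescence; timing: 2 h compound exposure at 37 °C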
# L929 necroptosis: inhibitors of zVAD-triggered necroptosis, primary screen, L929 cells; L929 zVAD necroptosis rescue, ATP luminescence, 24 h; with zVAD 60 µM; viability rescue, % at 10 µM; hit rate 0.38% among 220,000; AID 1377, 2008;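 active means activation, scaled between plate controls, above about 75%, limit read from the data; inactive means activation under that limit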
# TNF necrop inh: inhibitors of TNF-alpha triggered necroptosis, primary screen, cell-based, Jurkat FADD-/-, single concentration | Jurkat FADD-/- TNF necroptosis rescue, ATP luminescence, 24 h; 0 = TNF only, 100 = no-TNF cells | activation (protection from cell death), % at 10 µM | hit rate 0.068% among 220,000 | AID 463075, 2010;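 active means activation, meaning protection from cell death, of at least 50% relative to plate controls; inactive means activation below 50%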;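 further: necroptosis triggered by 40 ng/mL TNF-alpha added together with compound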
# Pf gamet viab: late stage P. falciparum gametocyte viability inhibitors, primary screen, ATP luminescence, HTS | P. falciparum stage V gametocytes, 24 h | inhibition, % at 10.9 µM | hit rate 0.065% among 150,000;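 active means inhibition above the mean plus 3 SD of compounds within the control limits, set per campaign, cut at about 38% in these data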
# Wee1 stabilizer: Wee1 degradation inhibitors, primary screen, cell-based, HeLa, Wee1K328M-luciferase, luminescence | HeLa Luc-Wee1K328M stability; 100% = proteasome inhibitor MG132 effect | reporter increase, % at 5 µM | hit rate 1.2% among 220,000 | AID 1321, 2008;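 active means activation above the mean of all tested compounds plus 3 SD, set per screening run, cut at about 8.8% in these data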;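 further: cells exposed to compound for 20 h before luminescence read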
# zVAD death conf: inhibitors of zVAD-triggered necroptosis in L929, confirmation, L929 cells, duplicate runs | L929 zVAD-induced necroptosis rescue, ATP luminescence, 24 h | activation (protection from necroptosis), % at 10 µM | hit rate 16% among 760 | shares compounds with L929 necroptosis | AID 463117, 2010;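 active means mean protection from necroptosis of at least 50% over duplicate tests; inactive means mean protection below 50%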
# Hits are given with their value; 0 = inactive; - = no result shown. In the library only some 1.6% were active in any assay of this set; here they are far more common.
SMILES,Mdm2 ligase inh,L929 necroptosis,TNF necrop inh,Pf gamet viab,Wee1 stabilizer,zVAD death conf
CCOC(=O)Nc1ccc2c(c1)N(C(=O)N1CCN(C)CC1)c1ccccc1CC2,0,0,0,0,0,-
c1ccc2c(c1)nc(N1CCOCC1)c1c3ccccc3[nH]c21,0,82,0,-,0,0
O=C(Nc1ccccc1Cl)c1cc(S(=O)(=O)N2CCCCC2)ccc1N1CCOCC1,0,0,0,0,0,-
O=C(Nc1ccc(N2CCN(C(=O)c3ccco3)CC2)cc1)C(c1ccccc1)c1ccccc1,0,76,0,0,0,0
CC1CCCC(NC(=O)CCNS(=O)(=O)c2ccc(Br)cc2)C1C (centres undefined),0,77,0,-,0,0
c1ccc(CCn2nnnc2C(c2cccnc2)N2CCN(c3ccccc3)CC2)cc1 (centres undefined),0,0,0,-,0,-
Oc1ccc(-c2csc(Nc3ncccn3)n2)c(O)c1,0,81,0,0,0,0
Oc1ccc(-c2csc(Nc3ncccn3)n2)cc1O,0,79,0,0,0,60
Cn1c(N)c(C(=O)N/N=C/c2ccccc2)sc1=S,0,75,0,0,0,76
COc1nc(Oc2ccc(=O)[nH]n2)nc(N2CCOCC2)n1,0,0,0,-,0,-
CCC(NC(=O)CCl)c1ccc(C)cc1 (centres undefined),0,77,0,0,0,0
O=C(Nc1nccs1)c1ccc(CSc2nnnn2-c2ccccc2)cc1,0,87,0,0,0,89
O=C(O)c1ccc(N2C(=O)CCCC2=O)cc1,0,0,0,0,0,-
Cc1nn(C)c(C)c1/C=N/NC(=O)C(C)(C)Oc1ccc(Cl)cc1,0,0,0,-,0,-
CCOc1cc(/C=N/Nc2nc3ccccc3[nH]2)cc(Br)c1OCC(=O)N(C)C,0,78,0,-,0,58
COc1cc(NC(=O)c2cnc(N)s2)cc(C(=O)Nc2cccc(C(F)(F)F)c2)c1,32,79,0,0,-,74
CC(=O)c1ccc2noc(-c3ccccc3)c2c1,0,76,0,0,0,0
CCCN1C2CCCC1CC(NC(=O)c1ccc(C(C)(C)C)cc1)C2 (centres undefined),-,-,-,0,-,-
C(=N\Nc1ncnc2sc3c(c12)CCC3)/c1ccncc1,0,79,0,0,0,0
c1ccc2[nH]c(SCC3CCCCO3)nc2c1 (centres undefined),0,0,0,0,0,-
O=C(N/N=C/c1ccc(O)c(O)c1)c1cccc(S(=O)(=O)N2CCCCC2)c1,0,0,0,0,0,-
C(=N\Nc1ncnc2sc3c(c12)CCC3)/c1cccs1,0,81,0,0,0,0
CCn1nccc1C(=O)NC1=C(C#N)CCC1,0,0,0,-,0,-
CSc1nc2ccc(Nc3nc(N4CCOCC4)nc(N4CCOCC4)n3)cc2s1,0,84,0,0,0,0
O=C(CCl)Nc1cc(SCC(O)CO)cc([N+](=O)[O-])c1 (centres undefined),0,81,0,0,0,77
SMILES,Mdm2 ligase inh,L929 necroptosis,TNF necrop inh,Pf gamet viab,Wee1 stabilizer,zVAD death conf
CC1=NN(C(=O)COc2ccc(C)c(C)c2)C(O)(c2ccc(Cl)cc2)C1 (centres undefined),0,0,0,-,0,-
Cc1cccnc1NC(=O)Nc1ccc(F)cc1,0,82,0,-,0,0
COC(=O)c1sccc1NC(=S)Nc1cc(OC)ccc1OC,0,0,0,0,0,-
CCN(CC)CCNC(=O)c1ccc2c(=O)n(CCc3ccccc3)c(=O)[nH]c2c1,0,89,0,0,0,0
CCOC(=O)C1(Cc2ccc(OC)cc2)CCN(C(=O)c2ccc3[nH]ccc3c2)CC1,0,0,0,0,0,-
CC(C)(C)c1ccc(C(=O)Nc2ccc(S(N)(=O)=O)cc2)cc1,0,83,0,-,0,0
O=C1C(=O)N(Cc2ccccc2)C(=O)N1CCN1C(=O)c2ccccc2C1=O,0,0,0,-,0,-
O=C(NCc1ccccn1)C1CCN(Cc2cnn(-c3ccccc3)c2-n2cccc2)CC1,0,0,0,0,0,-
Cn1cnnc1SCC(=O)Nc1ccc(Br)cc1F,0,0,0,-,0,-
